Measured values: ChEMBL document CHEMBL3769325, “Exploration of 2-benzylbenzimidazole scaffold as novel inhibitor of NF-κB” (Bioorg Med Chem, 2016)

Assays:
[1] = tested on: RAW264.7; assay: Inhibition of LPS induced NF-kappa-B transcriptional activity in mouse RAW264.7 cells at 30 uM after 20 hrs by SEAP reporter assay; type: cell-based
How it was run: (§1)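 RAW 264.7 cells stably transfected with an NF-κB-driven SEAP reporter, stimulated with LPS. Culture supernatants were heated to 65 °C for 5 min, then reacted in the dark with 4-methylumbelliferyl phosphate (500). SEAP activity was read as RFU at ex 360/em 450 nm. Results are given as IC50 or as % inhibition at 30, from three independent experiments, each averaged from triplicates.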

[2] = Inhibition of LPS induced NF-kappa-B transcriptional activity in mouse RAW264.7 cells after 20 hrs by SEAP reporter assay; type: cell-based; conditions: RAW264.7, 20 h; how it was run: as §1

IC50 [2] | Structure (SMILES) | inhibition [1]
> 30 µM | Clc1ccc2[nH]c(Cc3ccccc3)nc2c1 | 31%
2.4 µM | COc1ccccc1Cc1nc2ccccc2[nH]1 | 85%
12 µM | O=[N+]([O-])c1ccc(Cc2nc3ccccc3[nH]2)cc1 | 64%
18 µM | COc1ccc2[nH]c(Cc3ccccc3)nc2c1 | 45%
> 30 µM | Clc1ccc(-c2nc3ccccc3[nH]2)cc1 | 12%
> 30 µM | c1ccc(Cc2nc3ccccc3o2)cc1 | 33%
6 µM | Oc1ccc(Cc2nc3ccccc3[nH]2)cc1 | 75%
18.4 µM | c1ccc(Cc2nc3ccccc3[nH]2)cc1 [BENDAZOL] | 43%
> 30 µM | COc1ccc(-c2nc3ccccc3[nH]2)cc1 | 22%
19 µM | Cc1ccc(Cc2nc3ccccc3[nH]2)cc1 | 60%
> 30 µM | COc1ccc(Cc2nc3cc(OC)ccc3[nH]2)cc1 | 61%
2.4 µM | Clc1ccc(Cc2nc3ccccc3[nH]2)cc1 | 85%
> 30 µM | COc1ccc(Cc2nc3ccccc3o2)cc1 | 42%
> 30 µM | Clc1ccccc1Cc1nc2ccccc2[nH]1 | 33%
> 30 µM | c1ccc(-c2nc3ccccc3[nH]2)cc1 | 22%
6 µM | Oc1ccc(Cc2nc3ccccc3[nH]2)cc1O | 75%
15 µM | Clc1ccc(Cc2nc3ccccc3[nH]2)cc1Cl | 63%
16.4 µM | FC(F)(F)c1ccc(Cc2nc3ccccc3[nH]2)cc1 | 55%
28 µM | CS(=O)(=O)c1ccc(Cc2nc3ccccc3[nH]2)cc1 | 43%
9 µM | COc1ccc(Cc2nc3ccccc3s2)cc1 | 67%
1.7 µM | COc1ccc(Cc2nc3ccccc3[nH]2)cc1 | 90%
10 µM | COc1ccc(Cc2nc3cc(Cl)ccc3[nH]2)cc1 | 66%
> 30 µM | COc1cc(Cc2nc3ccccc3[nH]2)cc(OC)c1OC | 32%
5 µM | Clc1ccc(Cc2nc3cc(Cl)ccc3[nH]2)cc1 | 76%
> 30 µM | COc1ccc(CCc2nc3ccccc3[nH]2)cc1 | 50%
> 30 µM | COc1ccc(Cc2nc3ccccc3[nH]2)cc1OC | 32%
10 µM | CC(C)CCOc1cccc(O)c1C(=O)/C=C/c1ccc(O)cc1 | 

Structure (SMILES) | IC50 [2] | inhibition [1]
Nc1ccc(Cc2nc3ccccc3[nH]2)cc1 | > 30 µM | 40%
Clc1cccc(Cc2nc3ccccc3[nH]2)c1 | 10 µM | 66%
